Measured values: ChEMBL document CHEMBL1926628, “Febrifugine analogue compounds: synthesis and antimalarial evaluation” (Bioorg Med Chem, 2012)

Legend:
Plasmodium falciparum [1] = assay: Antimalarial activity against chloroquine-resistant Plasmodium falciparum VS/1 infected in human A positive erythrocytes assessed as inhibition of [G-3H]-hypoxanthine uptake after 24 hrs by liquid scintillation counting; assay type: functional; conditions: VS/1, 24 h
[2] = Therapeutic index, ratio of MTD for Sprague-Dawley rat to MCD for blood stage of Plasmodium berghei NK65; conditions: read-out: TI
In short: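 MCD (minimum clearance dose) comes from rodents infected with blood-stage P. berghei NK65, dosed orally except artesunate, which was given iv. MTD (maximum tolerated dose) comes from Sprague–Dawley rats. Both are in mg/kg. Therapeutic index is MTD divided by MCD.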

Plasmodium falciparum [3] = assay: Antimalarial activity against chloroquine-resistant Plasmodium falciparum TM6 infected in human A positive erythrocytes assessed as inhibition of [G-3H]-hypoxanthine uptake after 24 hrs by liquid scintillation counting; assay type: functional, organism-based; conditions: TM6, 24 h
Plasmodium falciparum [4] = assay: Antimalarial activity against chloroquine-resistant Plasmodium falciparum K1 infected in human A positive erythrocytes assessed as inhibition of [G-3H]-hypoxanthine uptake after 24 hrs by liquid scintillation counting; assay type: functional, organism-based; conditions: K1, 24 h
Plasmodium berghei [5] = assay: Antimalarial activity against blood stage of Plasmodium berghei NK65 infected in po dosed rat assessed as minimum curative dose; assay type: functional
In short: (§1)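 Rodents infected with blood-stage Plasmodium berghei NK65 were dosed by the route given in each line. Read-out was the minimum clearance dose (MCD), the lowest dose clearing parasites, reported in mg/kg. Method follows earlier reports.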

Plasmodium falciparum [6] = assay: Antimalarial activity against Plasmodium falciparum TM4 infected in human A positive erythrocytes assessed as inhibition of [G-3H]-hypoxanthine uptake after 24 hrs by liquid scintillation counting; assay type: functional, organism-based; conditions: TM4, 24 h
Plasmodium falciparum [7] = assay: Antimalarial activity against Plasmodium falciparum Dd2 infected in human A positive erythrocytes assessed as inhibition of [G-3H]-hypoxanthine uptake after 24 hrs by liquid scintillation counting; assay type: functional, organism-based; conditions: Dd2, 24 h
Plasmodium berghei [8] = assay: Antimalarial activity against blood stage of Plasmodium berghei NK65 infected in po dosed rat assessed as inhibition of parasite growth; assay type: functional
In short: (§2)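 Blood-stage Plasmodium berghei NK65 infection in rodents. Compounds were given by the route stated in each line. ED50 is the dose in mg/kg giving 50% parasite growth inhibition relative to the untreated blank control. Procedure follows earlier reports.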

Plasmodium falciparum [9] = assay: Antimalarial activity against Plasmodium falciparum PH3 infected in human A positive erythrocytes assessed as inhibition of [G-3H]-hypoxanthine uptake after 24 hrs by liquid scintillation counting; assay type: functional, organism-based; conditions: PH3, 24 h
Plasmodium falciparum [10] = assay: Antimalarial activity against chloroquine-sensitive Plasmodium falciparum 3D7 infected in human A positive erythrocytes assessed as inhibition of [G-3H]-hypoxanthine uptake after 24 hrs by liquid scintillation counting; assay type: functional, organism-based; conditions: 3D7, 24 h
[11] = Acute toxicity in po dosed Sprague-Dawley rat assessed as maximum tolerated dose; assay type: organism-based; conditions: in vivo
Plasmodium berghei [12] = assay: Antimalarial activity against blood stage of Plasmodium berghei NK65 infected in iv dosed rat assessed as minimum curative dose; assay type: functional; in short: as §1
Plasmodium berghei [13] = assay: Antimalarial activity against blood stage of Plasmodium berghei NK65 infected in iv dosed rat assessed as inhibition of parasite growth; assay type: functional; in short: as §2

Row | SMILES | IC50 (Plasmodium falciparum [1]) [nM] | selectivity ratio [2] | IC50 (Plasmodium falciparum [3]) [nM] | IC50 (Plasmodium falciparum [4]) [nM] | MCD (Plasmodium berghei [5]) [mg/kg] | IC50 (Plasmodium falciparum [6]) [nM] | IC50 (Plasmodium falciparum [7]) [nM] | ED50 (Plasmodium berghei [8]) [mg/kg] | IC50 (Plasmodium falciparum [9]) [nM] | IC50 (Plasmodium falciparum [10]) [nM] | MTD [11] [mg/kg] | MCD (Plasmodium berghei [12]) [mg/kg] | ED50 (Plasmodium berghei [13]) [mg/kg]
1 | CC(C)O[C@H]1CCN[C@@H]1C(=O)Cn1cnc2cccc(C(F)(F)F)c2c1=O | 0.68 | 104 | 0.31 | 0.61 | 2.4 | 0.39 | 0.78 | 0.23 | 0.54 | 0.36 | 250 |  | 
2 | O=C(Cn1cnc2cccnc2c1=O)[C@H]1NCC[C@H]1O | 28.7 |  | 13.2 | 19.8 |  | 32.7 | 21.9 |  | 11.4 | 16.3 |  |  | 
3 | O=C(Cn1cnc2cccc(C(F)(F)F)c2c1=O)[C@H]1NCC[C@H]1O | 36.5 |  | 25.6 | 24.2 |  | 51.9 | 31.8 |  | 21.2 | 19.6 |  |  | 
4 | O=C(Cn1cnc2cccnc2c1=O)[C@@H]1NCC[C@H]1O | 3.7 |  | 2 | 3.3 |  | 4 | 2.4 |  | 1 | 1.9 |  |  | 
5 | O=C(Cn1cnc2cccc(C(F)(F)F)c2c1=O)[C@@H]1NCC[C@H]1O | 11 |  | 2.7 | 4.8 |  | 7.3 | 6.1 |  | 3.4 | 2.6 |  |  | 
6 | C[C@H]1[C@H](OC(=O)CCC(=O)O)O[C@@H]2O[C@@]3(C)CC[C@H]4[C@H](C)CC[C@@H]1[C@@]24OO3 [ARTESUNATE] |  | 37 |  |  |  |  |  |  |  |  |  | 6.8 | 0.55
7 | CCN(CC)CCCC(C)Nc1ccnc2cc(Cl)ccc12 (stereo unspecified) [CHLOROQUINE] |  |  |  |  | 40 |  |  | 4.5 |  |  |  |  | 
8 | O=C(C[C@@H]1NCCC[C@H]1O)Cn1cnc2ccccc2c1=O [FEBRIFUGINE] | 4.2 | 3 | 3.1 | 2 | 12 | 5.4 | 2.1 | 2.3 |  |  | 35 |  | 
9 | OC(c1cc(C(F)(F)F)nc2c(C(F)(F)F)cccc12)C1CCCCN1 (stereo unspecified) [MEFLOQUINE] |  | 61 |  |  | 9.9 |  |  | 1.1 |  |  |  |  | 
